Values joined by “and” are separate entries in the source; they are usually repeats but may differ in a detail not shown here. Identical values can stand only once.
What was measured:
Enterovirus A71 = assay: Inhibition concentration against EV-71; assay type: functional, organism-based
[1] = (§1) Cytotoxicity against human rhabdomyosarcoma (RD) cells; assay type: functional
Outline: (§2)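 Test compound at various concentrations added to D551 (human normal skin fibroblast), WI38 (human normal lung fibroblast) or RD cells; incubated 96 h at 37 °C; cells harvested and viable cells counted by trypan blue staining. Triplicate, at least twice.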

[2] = as §1; assay type: functional; remark: listed apart in the source
[3] = Selectivity index (D551/EV71) of the compound; assay type: functional
[4] = Selectivity index (RD/EV71) of the compound; assay type: functional
[5] = Selectivity index (W138/EV71) of the compound; assay type: functional
[6] = Cytotoxicity against human normal skin fibroblast (D551) cells; assay type: cell-based; outline: as §2
Coxsackievirus [7] = assay: Inhibition concentration against coxsackie virus A10; assay type: functional, organism-based
Outline: (§3)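 Plaque reduction on Vero cell monolayers infected to give about 50-100 plaques per monolayer in virus control; test compound diluted into agar-medium overlay; 96 h at 35 °C, crystal violet staining, plaques counted. […] Triplicate well means, at least two experiments.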

Coxsackievirus [8] = assay: Inhibition concentration against coxsackie virus A16; assay type: functional, organism-based; outline: as §3
Coxsackievirus [9] = assay: Inhibition concentration against coxsackie virus A24; assay type: functional, organism-based; outline: as §3
Coxsackievirus [10] = assay: Inhibition concentration against coxsackie virus A9; assay type: functional, organism-based; outline: as §3
Coxsackievirus [11] = assay: Inhibition concentration against coxsackie virus B1; assay type: functional, organism-based; outline: as §3
Coxsackievirus [12] = assay: Inhibition concentration against coxsackie virus B2; assay type: functional, organism-based; outline: as §3
Coxsackievirus [13] = assay: Inhibition concentration against coxsackie virus B3; assay type: functional, organism-based; outline: as §3
Coxsackievirus [14] = assay: Inhibition concentration against coxsackie virus B4; assay type: functional, organism-based; outline: as §3
Coxsackievirus [15] = assay: Inhibition concentration against coxsackie virus B5; assay type: functional, organism-based; outline: as §3
Coxsackievirus [16] = assay: Inhibition concentration against coxsackie virus B6; assay type: functional, organism-based; outline: as §3
Enterovirus [17] = assay: Inhibition concentration against echovirus 29; assay type: functional, organism-based; outline: as §3
Enterovirus [18] = assay: Inhibition concentration against echovirus 9; assay type: functional, organism-based; outline: as §3
Enterovirus [19] = assay: Inhibition Concentration against enterovirus 68; assay type: functional, organism-based; outline: as §3
Enterovirus [20] = assay: Inhibition concentration against EV-71 (1743) genotype B; assay type: functional, organism-based; outline: as §3
Enterovirus [21] = assay: Inhibition concentration against EV-71 (2086) genotype C; assay type: functional, organism-based; outline: as §3
Enterovirus [22] = assay: Inhibition concentration against EV-71 (2231) genotype C; assay type: functional, organism-based; outline: as §3
Enterovirus [23] = assay: Inhibition concentration against EV-71 (BrCR) genotype A; assay type: functional, organism-based; outline: as §3
Human alphaherpesvirus 2 = assay: Inhibition concentration against herpes simplex virus; assay type: functional, organism-based; outline: as §3
[24] = tested on: unidentified influenza virus; assay: Inhibition concentration against influenza A (WSN); assay type: functional, organism-based
Outline: (§4)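 Plaque reduction assay on Vero cell monolayers. Virus was added at a dose giving about 50-100 plaques per monolayer in virus controls. Compound was diluted into the agar-medium overlay, tested up to 25 µM. Plates were incubated 96 h at 35 °C, stained with crystal violet, and plaques counted.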

[25] = tested on: unidentified influenza virus; assay: Inhibition concentration against influenza B […]; assay type: functional, organism-based; outline: as §4
Enterovirus [26] = assay: Inhibition concentration against human rhinovirus 14; assay type: functional, organism-based; outline: as §3
Enterovirus [27] = assay: Inhibition concentration against human rhinovirus 2; assay type: functional, organism-based; outline: as §3
[28] = Cytotoxicity against human normal skin fibroblast (W138) cells; assay type: cell-based; outline: as §2
[29] = D551 normal skin fibroblast cells
[30] = W138 normal skin fibroblast cells

Structure (SMILES): COc1ccc(OCCCCCCN2CCN(c3ccncc3)C2=O)cc1
- IC50 (Enterovirus A71; Enterovirus A): 5.43 µM
- CC50 [1]: > 25 µM

Structure (SMILES): O=C1N(CCCCCCOc2cccc3ccccc23)CCN1c1ccncc1
- IC50 (Enterovirus A71; Enterovirus A): > 6.25 µM
- CC50 ([2]; Homo sapiens, RD): 6.25 µM

Structure (SMILES): O=C1N(CCCCCOc2ccc(-c3ccc([N+](=O)[O-])cc3)cc2)CCN1c1ccncc1 [listing 1 of 3 here]
- Selectivity index [3]: > 169 and 200
- Selectivity index [4]: > 76
- Selectivity index [5]: > 169 and 212

Structure (SMILES): O=C1N(CCCCCCOc2cccc(Br)c2)CCN1c1ccncc1
- IC50 (Enterovirus A71; Enterovirus A): > 25 µM
- CC50 ([2]; Homo sapiens, RD): > 25 µM

Structure (SMILES): O=C1N(CCCCCCOc2ccc(C(F)(F)F)cc2)CCN1c1ccncc1
- CC50 [6, 29]: 55 µM
- IC50 (Coxsackievirus [7]): 15.7 µM
- IC50 (Coxsackievirus [8]): > 25 µM
- IC50 (Coxsackievirus [9]): 0.47 µM
- IC50 (Coxsackievirus [10]): 1.44 µM
- IC50 (Coxsackievirus [11]): 5.6 µM
- IC50 (Coxsackievirus [12]): > 25 µM
- IC50 (Coxsackievirus [13]): > 25 µM
- IC50 (Coxsackievirus [14]): > 25 µM
- IC50 (Coxsackievirus [15]): > 25 µM
- IC50 (Coxsackievirus [16]): > 25 µM
- IC50 (Enterovirus [17]): > 25 µM
- IC50 (Enterovirus [18]): 2.61 µM
- IC50 (Enterovirus [19]): 4.67 µM
- IC50 (Enterovirus [20]): 0.75 µM
- IC50 (Enterovirus [21]): 0.51 µM
- IC50 (Enterovirus [22]): 1.35 µM
- IC50 (Enterovirus [23]): 1.37 µM
- IC50 (Human alphaherpesvirus 2): > 25 µM
- IC50 (Enterovirus A71; Enterovirus A): 0.58 µM
- IC50 [24]: > 25 µM
- IC50 [25]: > 25 µM
- IC50 (Enterovirus [26]): > 12.5 µM
- IC50 (Enterovirus [27]): > 25 µM
- CC50 ([2]; Homo sapiens, RD): > 25 µM
- CC50 [28, 30]: 36 µM
- Selectivity index [3]: 108
- Selectivity index [4]: > 43
- Selectivity index [5]: 71

Structure (SMILES): O=C1N(CCCCCCCOc2ccc(C(F)(F)F)cc2)CCN1c1ccncc1
- IC50 (Enterovirus A71; Enterovirus A): 0.61 µM
- CC50 ([2]; Homo sapiens, RD): 6.25 µM

Structure (SMILES): O=C1N(CCCCCOc2ccc(Cl)cc2)CCN1c1ccncc1
- IC50 (Enterovirus A71; Enterovirus A): 1.35 µM
- CC50 [1]: > 25 µM

Structure (SMILES): O=C1N(CCCCCCOc2ccc(Cl)cc2)CCN1c1ccncn1
- IC50 (Enterovirus A71; Enterovirus A): > 25 µM
- CC50 ([2]; Homo sapiens, RD): > 25 µM

Structure (SMILES): O=C1N(CCCCCOc2ccc(-c3ccc(Br)cc3)cc2)CCN1c1ccncc1
- CC50 [6, 29]: > 100 µM
- IC50 (Enterovirus A71; Enterovirus A): 0.14 µM
- CC50 ([2]; Homo sapiens, RD): > 25 µM
- CC50 [28, 30]: > 100 µM
- Selectivity index [3]: > 714
- Selectivity index [4]: > 179
- Selectivity index [5]: > 714

Structure (SMILES): N#Cc1ccc(-c2ccc(OCCCCCN3CCN(c4ccncc4)C3=O)cc2)cc1
- IC50 (Enterovirus A71; Enterovirus A): 2.66 µM
- CC50 ([2]; Homo sapiens, RD): > 25 µM

Structure (SMILES): O=C1N(CCCCCCOc2ccc(C(F)(F)F)cc2)CCN1c1cccnc1
- IC50 (Enterovirus A71; Enterovirus A): 2.1 µM
- CC50 ([2]; Homo sapiens, RD): > 25 µM

Structure (SMILES): O=C1N(CCCCCCOc2ccc(F)cc2)CCN1c1cccnc1
- IC50 (Enterovirus A71; Enterovirus A): 9.33 µM
- CC50 ([2]; Homo sapiens, RD): > 25 µM

Structure (SMILES): O=C1N(CCCCCCOc2ccc(Cl)cc2)CCN1c1cccnc1
- IC50 (Enterovirus A71; Enterovirus A): 2.52 µM
- CC50 ([2]; Homo sapiens, RD): > 25 µM

Structure (SMILES): O=C1N(CCCCCOc2ccc(Cl)cc2)CCN1c1cccnc1
- IC50 (Enterovirus A71; Enterovirus A): 4.65 µM
- CC50 ([2]; Homo sapiens, RD): > 25 µM

Structure (SMILES): O=C1N(CCCCCOc2ccc(Br)cc2)CCN1c1ccccc1
- IC50 (Enterovirus A71; Enterovirus A): 10.7 µM
- CC50 ([2]; Homo sapiens, RD): > 25 µM

Structure (SMILES): CC(C)(C)c1ccc(OCCCCCCN2CCN(c3cccnc3)C2=O)cc1
- IC50 (Enterovirus A71; Enterovirus A): > 25 µM
- CC50 ([2]; Homo sapiens, RD): > 25 µM

Structure (SMILES): O=C1N(CCCCCCOc2ccc(C(F)(F)F)cc2)CCN1c1ccnc(Cl)c1
- IC50 (Enterovirus A71; Enterovirus A): > 25 µM
- CC50 ([2]; Homo sapiens, RD): > 25 µM

Structure (SMILES): N#Cc1ccc(OCCCCCCN2CCN(c3ccncc3)C2=O)cc1
- IC50 (Enterovirus A71; Enterovirus A): > 0.39 µM
- CC50 ([2]; Homo sapiens, RD): 0.39 µM

Structure (SMILES): O=C1N(CCCCCCOc2ccc(Br)cc2)CCN1c1ccccc1
- IC50 (Enterovirus A71; Enterovirus A): 10.6 µM
- CC50 ([2]; Homo sapiens, RD): > 25 µM

Structure (SMILES): Cc1ccc(OCCCCCCN2CCN(c3ccncc3)C2=O)cc1
- IC50 (Enterovirus A71; Enterovirus A): 6.36 µM
- CC50 ([2]; Homo sapiens, RD): > 25 µM

Structure (SMILES): O=C1N(CCCCCOc2ccc(-c3ccc([N+](=O)[O-])cc3)cc2)CCN1c1ccncc1 [listing 2 of 3 here]
- CC50 [6, 29]: > 100 µM
- IC50 (Enterovirus A71; Enterovirus A): 0.59 µM
- CC50 ([2]; Homo sapiens, RD): > 25 µM
- CC50 [28, 30]: > 100 µM

Structure (SMILES): O=C1N(CCCCCCOc2ccc(Br)cc2)CCN1c1ccnc(Cl)c1
- IC50 (Enterovirus A71; Enterovirus A): > 25 µM
- CC50 ([2]; Homo sapiens, RD): > 25 µM

Structure (SMILES): O=C1N(CCCCCCCOc2ccc(Br)cc2)CCN1c1ccncc1
- IC50 (Enterovirus A71; Enterovirus A): 0.56 µM
- CC50 ([2]; Homo sapiens, RD): > 25 µM

Structure (SMILES): O=C1N(CCCCCOc2ccc(-c3ccc(Cl)cc3)cc2)CCN1c1ccncc1
- CC50 [6]: 13 µM
- CC50 [2]: 12.5 µM
- CC50 [28]: 48 µM

Structure (SMILES): CSc1ccc(OCCCCCCN2CCN(c3ccnc(Cl)c3)C2=O)cc1
- IC50 (Enterovirus A71; Enterovirus A): > 25 µM
- CC50 ([2]; Homo sapiens, RD): > 25 µM

Structure (SMILES): O=C1N(CCCCCOc2ccc(-c3ccc([N+](=O)[O-])cc3)cc2)CCN1c1ccncc1 [listing 3 of 3 here]
- CC50 [6]: 66 µM
- IC50 (Enterovirus A71): 0.33 µM
- CC50 [28]: 70 µM
